ChEMBL document CHEMBL4689842, “EUbOPEN Chemogenomics Library wave 1” (2021)

Test system: Fibroblast
Test: Multiplex assay against human fibroblast
Assay type: toxicity, cell-based
How it was run: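 Live cells were stained at seeding with Hoechst33342, BioTracker Green Microtubule Cytoskeleton Dye, MitoTracker Red and Annexin V Alexa Fluor 680, then imaged on a CQ1 microscope at 37°C and 5% CO2 after compound addition. CellPathfinder machine-learning gating split cells into Hoechst high-intensity objects or normal cells. Normal cells were split into healthy, pyknosed or fragmented nuclei, and pyknosed cells into mitotic or apoptotic. Tubulin, mitochondrial-mass and membrane-permeability phenotypes are per cents of healthy-nucleus cells.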

[1] = 12 h, 1 µM, compound concentration 1 uM, replicate 1
[2] = 12 h, 1 µM, compound concentration 1 uM, replicate 2
[3] = 12 h, 10 µM, compound concentration 10 uM, replicate 1
[4] = 12 h, 10 µM, compound concentration 10 uM, replicate 2
[5] = 24 h, 1 µM, compound concentration 1 uM, replicate 1
[6] = 24 h, 1 µM, compound concentration 1 uM, replicate 2
[7] = 24 h, 10 µM, compound concentration 10 uM, replicate 1
[8] = 24 h, 10 µM, compound concentration 10 uM, replicate 2
[9] = 48 h, 1 µM, compound concentration 1 uM, replicate 1
[10] = 48 h, 1 µM, compound concentration 1 uM, replicate 2
[11] = 48 h, 10 µM, compound concentration 10 uM, replicate 1
[12] = 48 h, 10 µM, compound concentration 10 uM, replicate 2

## COc1ncc(-c2ccc3nccc(-c4ccnnc4)c3c2)cc1NS(=O)(=O)c1ccc(F)cc1F [OMIPALISIB]
[1]
  Population Apoptotic (%): 57%
  Population Fragmented Nuclei (%): 21%
  Population Healthy Nuclei (%): 49%
  Population Hoechst High Intensity Objects (%): 12%
  Population Membrane Permeable-Phenotype (%): 28%
  Population Mitochondria Different-Phenotype (%): 2%
  Population Mitotic Cells (%): 42%
  Population Normal (%): 87%
  Population Pyknosed Nuclei (%): 29%
  Population Tubulin-Different-Phenotype (%): 51%
  Total Cell Count: 81
[2]
  Population Apoptotic (%): 50%
  Population Fragmented Nuclei (%): 46%
  Population Healthy Nuclei (%): 42%
  Population Hoechst High Intensity Objects (%): 7%
  Population Membrane Permeable-Phenotype (%): 16%
  Population Mitochondria Different-Phenotype (%): 16%
  Population Mitotic Cells (%): 50%
  Population Normal (%): 92%
  Population Pyknosed Nuclei (%): 11%
  Population Tubulin-Different-Phenotype (%): 23%
  Total Cell Count: 51
[3]
  Population Apoptotic (%): 78%
  Population Fragmented Nuclei (%): 20%
  Population Healthy Nuclei (%): 38%
  Population Hoechst High Intensity Objects (%): 18%
  Population Membrane Permeable-Phenotype (%): 30%
  Population Mitochondria Different-Phenotype (%): 6%
  Population Mitotic Cells (%): 21%
  Population Normal (%): 81%
  Population Pyknosed Nuclei (%): 41%
  Population Tubulin-Different-Phenotype (%): 73%
  Total Cell Count: 96
[4]
  Population Apoptotic (%): 65%
  Population Fragmented Nuclei (%): 33%
  Population Healthy Nuclei (%): 27%
  Population Hoechst High Intensity Objects (%): 7%
  Population Membrane Permeable-Phenotype (%): 11%
  Population Mitochondria Different-Phenotype (%): 16%
  Population Mitotic Cells (%): 34%
  Population Normal (%): 92%
  Population Pyknosed Nuclei (%): 39%
  Population Tubulin-Different-Phenotype (%): 22%
  Total Cell Count: 77
[5]
  Population Apoptotic (%): 58%
  Population Fragmented Nuclei (%): 30%
  Population Healthy Nuclei (%): 53%
  Population Hoechst High Intensity Objects (%): 10%
  Population Membrane Permeable-Phenotype (%): 32%
  Population Mitochondria Different-Phenotype (%): 2%
  Population Mitotic Cells (%): 41%
  Population Normal (%): 89%
  Population Tubulin-Different-Phenotype (%): 42%
  Total Cell Count: 84
[6]
  Population Apoptotic (%): 33%
  Population Fragmented Nuclei (%): 43%
  Population Healthy Nuclei (%): 40%
  Population Hoechst High Intensity Objects (%): 11%
  Population Membrane Permeable-Phenotype (%): 24%
  Population Mitochondria Different-Phenotype (%): 17%
  Population Mitotic Cells (%): 66%
  Population Normal (%): 88%
  Population Pyknosed Nuclei (%): 16%
  Population Tubulin-Different-Phenotype (%): 37%
  Total Cell Count: 50
[7]
  Population Apoptotic (%): 66%
  Population Fragmented Nuclei (%): 25%
  Population Healthy Nuclei (%): 49%
  Population Hoechst High Intensity Objects (%): 20%
  Population Membrane Permeable-Phenotype (%): 31%
  Population Mitochondria Different-Phenotype (%): 11%
  Population Mitotic Cells (%): 33%
  Population Normal (%): 79%
  Population Pyknosed Nuclei (%): 25%
  Population Tubulin-Different-Phenotype (%): 80%
  Total Cell Count: 89
[8]
  Population Apoptotic (%): 80%
  Population Fragmented Nuclei (%): 27%
  Population Healthy Nuclei (%): 22%
  Population Hoechst High Intensity Objects (%): 11%
  Population Membrane Permeable-Phenotype (%): 35%
  Population Mitochondria Different-Phenotype (%): 28%
  Population Mitotic Cells (%): 20%
  Population Normal (%): 88%
  Population Pyknosed Nuclei (%): 49%
  Population Tubulin-Different-Phenotype (%): 42%
  Total Cell Count: 81
[9]
  Population Apoptotic (%): 42%
  Population Fragmented Nuclei (%): 40%
  Population Healthy Nuclei (%): 48%
  Population Hoechst High Intensity Objects (%): 16%
  Population Membrane Permeable-Phenotype (%): 21%
  Population Mitochondria Different-Phenotype (%): 12%
  Population Mitotic Cells (%): 57%
  Population Normal (%): 83%
  Population Pyknosed Nuclei (%): 10%
  Population Tubulin-Different-Phenotype (%): 37%
  Total Cell Count: 79
[10]
  Population Apoptotic (%): 0%
  Population Fragmented Nuclei (%): 47%
  Population Healthy Nuclei (%): 52%
  Population Hoechst High Intensity Objects (%): 13%
  Population Membrane Permeable-Phenotype (%): 35%
  Population Mitochondria Different-Phenotype (%): 3%
  Population Mitotic Cells (%): 0%
  Population Normal (%): 86%
  Population Pyknosed Nuclei (%): 0%
  Population Tubulin-Different-Phenotype (%): 53%
  Total Cell Count: 61
[11]
  Population Apoptotic (%): 63%
  Population Fragmented Nuclei (%): 34%
  Population Healthy Nuclei (%): 50%
  Population Hoechst High Intensity Objects (%): 17%
  Population Membrane Permeable-Phenotype (%): 31%
  Population Mitochondria Different-Phenotype (%): 14%
  Population Mitotic Cells (%): 36%
  Population Normal (%): 82%
  Population Pyknosed Nuclei (%): 15%
  Population Tubulin-Different-Phenotype (%): 82%
  Total Cell Count: 85
[12]
  Population Apoptotic (%): 0%
  Population Fragmented Nuclei (%): 33%
  Population Healthy Nuclei (%): 65%
  Population Hoechst High Intensity Objects (%): 12%
  Population Membrane Permeable-Phenotype (%): 20%
  Population Mitochondria Different-Phenotype (%): 8%
  Population Mitotic Cells (%): 100%
  Population Normal (%): 87%
  Population Pyknosed Nuclei (%): 1%
  Population Tubulin-Different-Phenotype (%): 93%
  Total Cell Count: 86

## C=CC(=O)Nc1ccc2ncnc(Nc3ccc(OCc4cccc(F)c4)c(Cl)c3)c2c1.Cc1ccc(S(=O)(=O)O)cc1
[1]
  Population Apoptotic (%): 53%
  Population Fragmented Nuclei (%): 25%
  Population Healthy Nuclei (%): 37%
  Population Hoechst High Intensity Objects (%): 7%
  Population Membrane Permeable-Phenotype (%): 28%
  Population Mitochondria Different-Phenotype (%): 9%
  Population Mitotic Cells (%): 46%
  Population Normal (%): 92%
  Population Pyknosed Nuclei (%): 36%
  Population Tubulin-Different-Phenotype (%): 26%
  Total Cell Count: 120
[2]
  Population Apoptotic (%): 50%
  Population Fragmented Nuclei (%): 6%
  Population Healthy Nuclei (%): 84%
  Population Hoechst High Intensity Objects (%): 5%
  Population Membrane Permeable-Phenotype (%): 3%
  Population Mitotic Cells (%): 50%
  Population Normal (%): 94%
  Population Pyknosed Nuclei (%): 8%
  Population Tubulin-Different-Phenotype (%): 29%
  Total Cell Count: 77
[3]
  Population Apoptotic (%): 77%
  Population Fragmented Nuclei (%): 27%
  Population Healthy Nuclei (%): 38%
  Population Hoechst High Intensity Objects (%): 15%
  Population Membrane Permeable-Phenotype (%): 15%
  Population Mitochondria Different-Phenotype (%): 7%
  Population Mitotic Cells (%): 22%
  Population Normal (%): 84%
  Population Pyknosed Nuclei (%): 33%
  Population Tubulin-Different-Phenotype (%): 27%
  Total Cell Count: 122
[4]
  Population Apoptotic (%): 75%
  Population Fragmented Nuclei (%): 14%
  Population Healthy Nuclei (%): 79%
  Population Hoechst High Intensity Objects (%): 10%
  Population Membrane Permeable-Phenotype (%): 4%
  Population Mitochondria Different-Phenotype (%): 22%
  Population Mitotic Cells (%): 25%
  Population Normal (%): 89%
  Population Pyknosed Nuclei (%): 6%
  Population Tubulin-Different-Phenotype (%): 16%
  Total Cell Count: 69
[5]
  Population Apoptotic (%): 65%
  Population Fragmented Nuclei (%): 26%
  Population Healthy Nuclei (%): 42%
  Population Hoechst High Intensity Objects (%): 9%
  Population Membrane Permeable-Phenotype (%): 31%
  Population Mitochondria Different-Phenotype (%): 2%
  Population Mitotic Cells (%): 34%
  Population Normal (%): 90%
  Population Pyknosed Nuclei (%): 31%
  Population Tubulin-Different-Phenotype (%): 40%
  Total Cell Count: 123
[6]
  Population Apoptotic (%): 55%
  Population Fragmented Nuclei (%): 4%
  Population Healthy Nuclei (%): 84%
  Population Hoechst High Intensity Objects (%): 5%
  Population Membrane Permeable-Phenotype (%): 2%
  Population Mitochondria Different-Phenotype (%): 8%
  Population Mitotic Cells (%): 44%
  Population Normal (%): 94%
  Population Pyknosed Nuclei (%): 10%
  Population Tubulin-Different-Phenotype (%): 33%
  Total Cell Count: 90
[7]
  Population Apoptotic (%): 61%
  Population Fragmented Nuclei (%): 31%
  Population Healthy Nuclei (%): 39%
  Population Hoechst High Intensity Objects (%): 8%
  Population Membrane Permeable-Phenotype (%): 37%
  Population Mitochondria Different-Phenotype (%): 9%
  Population Mitotic Cells (%): 38%
  Population Normal (%): 91%
  Population Pyknosed Nuclei (%): 28%
  Population Tubulin-Different-Phenotype (%): 48%
  Total Cell Count: 118
[8]
  Population Apoptotic (%): 53%
  Population Fragmented Nuclei (%): 12%
  Population Healthy Nuclei (%): 69%
  Population Hoechst High Intensity Objects (%): 6%
  Population Membrane Permeable-Phenotype (%): 14%
  Population Mitochondria Different-Phenotype (%): 24%
  Population Mitotic Cells (%): 46%
  Population Normal (%): 93%
  Population Pyknosed Nuclei (%): 18%
  Population Tubulin-Different-Phenotype (%): 32%
  Total Cell Count: 77
[9]
  Population Apoptotic (%): 64%
  Population Fragmented Nuclei (%): 34%
  Population Healthy Nuclei (%): 48%
  Population Hoechst High Intensity Objects (%): 8%
  Population Membrane Permeable-Phenotype (%): 28%
  Population Mitochondria Different-Phenotype (%): 0%
  Population Mitotic Cells (%): 35%
  Population Normal (%): 91%
  Population Pyknosed Nuclei (%): 16%
  Population Tubulin-Different-Phenotype (%): 26%
  Total Cell Count: 112
[10]
  Population Apoptotic (%): 50%
  Population Fragmented Nuclei (%): 31%
  Population Healthy Nuclei (%): 65%
  Population Hoechst High Intensity Objects (%): 14%
  Population Membrane Permeable-Phenotype (%): 18%
  Population Mitochondria Different-Phenotype (%): 8%
  Population Mitotic Cells (%): 50%
  Population Normal (%): 85%
  Population Pyknosed Nuclei (%): 2%
  Population Tubulin-Different-Phenotype (%): 41%
  Total Cell Count: 106
[11]
  Population Apoptotic (%): 81%
  Population Fragmented Nuclei (%): 40%
  Population Healthy Nuclei (%): 50%
  Population Hoechst High Intensity Objects (%): 18%
  Population Membrane Permeable-Phenotype (%): 17%
  Population Mitochondria Different-Phenotype (%): 9%
  Population Mitotic Cells (%): 18%
  Population Normal (%): 81%
  Population Pyknosed Nuclei (%): 8%
  Population Tubulin-Different-Phenotype (%): 49%
  Total Cell Count: 154
[12]
  Population Apoptotic (%): 100%
  Population Fragmented Nuclei (%): 22%
  Population Healthy Nuclei (%): 76%
  Population Hoechst High Intensity Objects (%): 11%
  Population Membrane Permeable-Phenotype (%): 12%
  Population Mitochondria Different-Phenotype (%): 3%
  Population Mitotic Cells (%): 0%
  Population Normal (%): 88%
  Population Pyknosed Nuclei (%): 1%
  Population Tubulin-Different-Phenotype (%): 6%
  Total Cell Count: 86
